From paper PMC7339641 (Molecular imaging and biology, 2018)

Legend:
HCC-1954 cells = assay: Fluorescent microscopy of peptide binding, HCC-1954; assay type: cell-based; settings: fixed cells, peptide 250 nM, 1 h room temperature, neutravidin-AlexaFluor488
Method in brief: (§1)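 Cells fixed in 10 % formalin and dried onto slides overnight. Rehydrated in TBS, then blocked with 2 % BSA in TBS for 1 h. Biotinylated test peptide at 250 nM in 0.1 % TBST for 1 h at room temperature, then 3× washes with 0.1 % TBST. Neutravidin-AlexaFluor488 for 1 h at room temperature. Mounted in DAPI-containing medium and imaged on an inverted microscope.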

MDA-MB-453 cells = assay: Fluorescent microscopy of peptide binding, MDA-MB-453; assay type: cell-based, human; settings: fixed cells, peptide 250 nM, 1 h room temperature, neutravidin-AlexaFluor488
Method in brief: as §1

HER3 = settings: human, in vivo; cited from earlier work

Molecule	binding by fluorescent microscopy, HCC-1954 (HCC-1954 cells)	binding by fluorescent microscopy, MDA-MB-453 (MDA-MB-453 cells)	specific accumulation measured by tumor-to-blood ratio (HER3)
CC(C)C[C@@H]1NC(=O)[C@@H](NC(=O)CNC(=O)CNC(=O)CNC(=O)CCCC[C@@H]2SC[C@@H]3NC(=O)N[C@@H]32)CSSC[C@@H](C(=O)O)NC(=O)[C@H](CO)NC(=O)[C@H](CCCNC(=N)N)NC(=O)[C@H](Cc2ccccc2)NC(=O)[C@H](CCCCN)NC(=O)[C@H]([C@@H](C)O)NC(=O)[C@@H]2CCCN2C1=O [biotinylated-HER3P1]	almost no visualization	high binding	
^64Cu-labeled DOTA-conjugated patritumab: 64Cu-labeled DOTA conjugate of the anti-HER3 antibody patritumab			approximately 1
